# Many of the other results were omitted from the sample, so hits are more common in it than they were.
# UPR CHOP act – apoptotic UPR (CHOP) activation; activation, % at 10 µM; CHO-CHOP luciferase reporter, luminescence; percent of tunicamycin response over DMSO baseline; 330,000 tested, 0.34% active;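 active means at 10 µM dose, activation of 40% or more, normalized to positive control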;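 further: 100% = tunicamycin at 10 µg/mL and 0% = DMSO alone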
#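 assay system = CHO CHOP reporter cells | amount = 500 CHO-CHOP cells per well | buffer or medium = F12 with 10% FBS | incubation = 16-18 h cell attachment, then 6 h compound exposure, 37 °C | detection = luminescence read with Steady-Glo | read-out = percent activation relative to tunicamycin control | controls = tunicamycin high control, DMSO low control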
# hiPSC survival – increases survival of single human iPS cells; hiPSC single-cell survival, ATPlite luminescence; 100% = ROCK inhibitor wells, 0% = DMSO; survival enhancement, % at 20 µM; 360,000 tested, 0.044% active; AID 602274; in the data active means survival enhancement above about 18%;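 further: cells exposed to compounds for 16 hours before the ATP read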
# XBP1 UPR activ – adaptive UPR (XBP1) activation; CHO-XBP1 luciferase reporter, IRE1-XBP1 UPR activation, luminescence; percent of tunicamycin response, DMSO as zero; activation, % at 20 µM; 330,000 tested, 0.33% active; AID 463104;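 active means versus positive control, 20 µM dose yields 30% or more activation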;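 further: 100% = tunicamycin at 10 µg/mL and 0% = DMSO only wells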
#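 Material: CHO cell line with stable XBP1 luciferase reporter; schedule: 16-18 h cell attachment at 37 °C, then 6 h compound exposure; signal: glow luminescence from Steady-Glo reagent; medium: serum-containing F12 medium, 10% FBS; benchmarks: tunicamycin 10 µg/mL and vehicle-only wells; read-out: percent activation relative to tunicamycin reference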
# H9c2 protect – modulators protecting cardiomyocytes from myocardial damage; H9c2 cardiomyocytes, H2O2 injury protection, ATPLite, 2 h; protection from H2O2 cell death, % at 20 µM; 360,000 tested, 0.63% active; AID 588492;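 active means compounds giving at least 50% protection of heart cells from peroxide-induced death in the single-dose screen, raw or plate-pattern-corrected value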;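 further: 0% = DMSO wells with peroxide and 100% = DMSO wells without peroxide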
# CHOP inhibitor – blocks CHOP induction under ER stress. AID 2732. 220,000 tested, 3.8% active. inhibition, % at 10 µM. CHO-K1 CHOP-promoter luciferase, tunicamycin-induced, 15-18 h;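 active means compounds that reduced the stress-induced luciferase reporter signal by more than about 70% of percent inhibition, limit read from the data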;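 further: 0% = tunicamycin plus vehicle and 100% = wells without tunicamycin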
# * marks the source's active call; other numbers are inactive results; . = no result given.
SMILES,UPR CHOP act,hiPSC survival,XBP1 UPR activ,H9c2 protect,CHOP inhibitor
Cc1ccc(S(=O)(=O)N2CCN(C(=O)c3cc(=O)[nH]c4ccccc34)CC2)c(C)c1,-2.9,1.1,-2.4,71.7*,19.6
C[C@H](CO)N1C[C@H](C)[C@@H](CN(C)C(=O)c2ccncc2)OCc2cnnn2CCCC1=O,.,0.0,.,4.5,.
COc1ccccc1NC(=O)/C(=C\c1cccnc1)NC(=O)c1ccc(C)cc1,1.8,-0.6,4.1,2.2,.
CC1(C)CC(CCNS(=O)(=O)c2ccccc2)(c2ccccc2)CCO1 (stereo not given),1.3,-0.1,-1.0,-5.5,-8.5
CCC(C)N1C(=O)S/C(=C/c2ccc3c(c2)n(C)c(=O)n3C)C1=O (stereo not given),0.1,-1.2,0.9,57.1*,60.2
O=C(N/N=C/c1cc(Cl)cc([N+](=O)[O-])c1O)NC12CC3CC(CC(C3)C1)C2,2.1,5.8,0.2,-9.0,80.5*
Cc1cccc(NC(=S)N/N=C/c2c[nH]c3ccccc23)c1,2.2,-2.6,-0.7,-11.3,91.1*
COC(=O)[C@]1(CC(C)C)N[C@H](c2ccc(-c3ccc(F)cc3)c(OC)c2)[C@@H]2C(=O)N(C)C(=O)[C@@H]21,-1.1,-2.0,-1.8,-1.5,.
CCCCNC(=O)C(=O)N/N=C/c1ccc(OCC(=O)Nc2cccc(OC)c2)c(OC)c1,2.1,-1.2,-1.0,-6.2,99.0*
O=C(CC[C@H]1O[C@@H](n2cnc3c(NC(=O)c4ccccc4)ncnc32)[C@H](O)[C@@H]1O)NCC1CCCCC1,.,-0.5,.,6.5,.
CCCc1cc(N2CCN(C(=O)c3ccco3)CC2)n2c(nc3ccccc32)c1C#N,2.4,-0.9,-2.5,55.1*,-7.5
O=C(NC(Cc1c[nH]c2ccccc12)C(=O)O)c1cccc(S(=O)(=O)N2CCCCC2)c1 (stereo not given),.,4.5,.,3.6,.
COc1ccc(/C=N/NC(=O)C2c3ccccc3-c3ccccc32)cc1,-1.7,0.4,-2.5,-7.2,80.3*
COCCNC(=O)C[C@H]1C[C@H]2c3cc(NS(=O)(=O)c4ccc(F)cc4)ccc3O[C@H]2[C@H](CO)O1,.,-1.6,.,-3.3,.
COc1ccccc1C(=O)COC(=O)CNS(=O)(=O)c1ccc(C)c(C)c1,1.2,-0.4,-3.1,-12.3,.
CC(C)C[C@H]1CN([C@@H](CC(C)C)CN2CCCC2CN2C(=S)NC[C@@H]2Cc2ccccc2)C(=S)N1CCc1ccccc1 (stereo not given in full),.,-0.9,.,.,.
COc1ncnc2c1ncn2CCCNCc1ccccc1,.,1.9,.,-3.7,.
COc1ccccc1-c1c(C)nn2c(N3CCN(Cc4ccccc4)CC3)cc(C)nc12,0.5,-0.9,-2.4,-2.5,92.5*
Cc1nc2c3cc(F)ccc3n(Cc3ccccc3)c2s1,-2.8,-2.7,20.8,-6.1,74.2*
O=C1Nc2ccc(Cl)cc2[C@@](C#CC2CC2)(C(F)(F)F)O1,-0.3,.,-4.6,.,101.9*
Cc1ccc(NC(=O)Nc2ccc(F)cc2)nc1,4.2,-1.9,-0.8,-2.4,77.2*
COc1cccc(OCC(=O)NNC(=O)c2ccc(-c3ccccc3)cc2)c1,-0.3,0.1,1.3,-0.2,80.2*
COC(=O)C1=C(CSCc2ccccc2)NC(=O)NC1c1cc(C)ccc1C (stereo not given),-1.0,-0.9,-1.1,2.3,36.3
O=c1c[n+]([O-])c2ccccc2n1OCc1c(F)cccc1F,1.0,-3.2,-3.2,16.6,87.6*
C=CC(C)Sc1nc2c(c(=O)n(C)c(=O)n2C)n1Cc1ccccc1Cl (stereo not given),-2.3,0.3,-2.2,-0.7,82.8*
SMILES,UPR CHOP act,hiPSC survival,XBP1 UPR activ,H9c2 protect,CHOP inhibitor
O=C(COC(=O)c1ccccn1)c1ccc([N+](=O)[O-])cc1,0.0,-0.2,-2.5,1.4,.
O=C(CN1C(=O)c2ccccc2S1(=O)=O)c1ccccc1,-5.2,-2.5,-7.3,9.9,45.4
N#Cc1ccccc1NC(=O)C1CCCO1 (stereo not given),.,2.3,.,-0.3,.
COc1ccc(/C=C/C(=O)Nc2sc(Cc3ccccc3)c(C)c2C(N)=O)cc1,6.3,-0.6,6.0,-12.1,74.6*
COC(=O)c1ccc(CNC(=O)CC[C@H]2O[C@@H](n3cc(C)c(=O)[nH]c3=O)C[C@@H]2O)cc1,.,1.8,.,5.6,.
O=C1CCCCCCC1Sc1ccccc1[N+](=O)[O-] (stereo not given),-0.7,0.9,-2.2,5.0,82.9*
O=C(NCc1ccc2c(c1)OCO2)c1ccccc1Cl,3.7,0.0,0.9,-3.7,.
C[C@H]1CN([C@@H](C)CO)C(=O)CCCn2cc(nn2)CO[C@@H]1CN(C)C(=O)Nc1ccc(-c2cccs2)cc1,.,2.2,.,7.0,.
COc1cc(NC(=O)N2CCc3nc(NCc4cccc(Oc5ccccc5)c4)ncc3C2)cc(OC)c1OC,.,0.5,.,-5.2,.
Cc1ccc(SCc2cc(=O)[nH]c(N3CCN(Cc4ccccc4)CC3)n2)cc1,-0.3,-1.1,-3.2,-0.1,90.3*
COc1ccccc1Nc1nnc(SCC(=O)Nc2cc(C)on2)s1,-2.6,3.5,-0.3,12.1,95.3*
C/C(=N\NC(=O)c1n[nH]c2c1CCC2)c1cccs1,-7.4,-0.8,-8.9,-16.8,85.7*
CC1(C(=O)NS(=O)(=O)c2cccs2)CCN1C(=O)CC1CC1 (stereo not given),.,3.1,.,4.3,.
CC(C)(C)OC(=O)C[C@H]1C/C=C\C[C@H](CC(=O)N[C@H](CO)Cc2ccccc2)C(=O)N[C@H](Cc2ccccc2)COC1=O,0.1,3.0,0.7,57.9*,.
CC(C)(C)Nc1nc(Cl)nc(NC(C)(C)C)n1,-0.3,3.3,2.6,-3.5,-5.2
COc1ccc(CNc2nc3ccccc3n2CCN2CCCCC2)cc1,0.4,-0.4,-0.3,-3.4,21.1
Cc1ccc(-c2cc(C(F)F)nc(NCC3CCCO3)n2)cc1 (stereo not given),1.0,0.6,10.7,-3.5,85.7*
Cc1ccc(CN2CCC(c3cc(-c4cccs4)n[nH]3)CC2)cc1,-0.9,-1.8,-6.0,14.5,21.9
O=C(NCCCCc1ccccc1)c1cccc(NC(=O)C2CCCC2)c1,.,1.7,.,3.7,.
CCOc1ccc(S(=O)(=O)Nc2cc(SCC(=O)O)c(O)c3ccccc23)cc1,.,-0.6,.,-17.4,.
CCCCN(CCCNC(=S)NCCCc1cnc[nH]1)c1ccc(Br)cn1,.,-3.1,.,1.9,.
O=C(COc1ccc(S(=O)(=O)NC2CCCCC2)cc1Cl)NCc1ccc2c(c1)OCO2,1.5,0.6,-3.0,-5.9,50.3
CCOc1ccc(N2CCc3c(C)nc(SC)nc32)cc1,-0.7,2.0,2.8,-6.6,95.9*
COc1ccc(NC(=O)NCCCN2CCN(c3cc(C)ccc3C)CC2)cc1,-0.8,-0.4,-5.7,3.8,71.6*
COC(=O)CCCn1cc(CN2CC(N3CCN(Cc4ccccc4F)CC3)CS2(=O)=O)nn1 (stereo not given),.,0.1,.,.,.
CCc1cccc2c1NC1(CCCC1)CC2C (stereo not given),-0.8,2.4,-2.8,-5.7,91.1*
CCC(C)NC(=O)C1CCN(S(=O)(=O)c2cc([N+](=O)[O-])ccc2Cl)CC1 (stereo not given),-1.5,-0.2,1.3,-8.4,1.9
CCc1ccc(NC(=O)c2cnc(N3CCN(c4ccccn4)CC3)c3ccccc23)cc1,9.5,1.6,-2.2,0.1,74.9*
CCOC(=O)N1CCN(C(=O)CSc2nc3c(cnn3-c3ccc(C)cc3)c(=O)[nH]2)CC1,-0.7,-0.9,-2.4,51.2*,13.1

# High-throughput results (PubChem BioAssay)
